Screening results: PubChem, Johns Hopkins Ion Channel Center
Rows were chosen to be rich in hits. Some 3.8% of all compounds tested hit in one or more screens of this group.
hERG protect = compounds protecting human hERG from proarrhythmic drug block. Q12809. CHO-hERG, FluxOR thallium flux, dofetilide IC70 present. activation (rescue from dofetilide block), less the hit threshold, % at 10 µM. 0.51% of 310,000 active. AID 1511;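 active = activation above the mean of controls blocked by dofetilide plus 5 SD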;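 note: thallium influx through hERG after potassium depolarization seen as dye fluorescence rise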
KCNQ1 act = human KCNQ1 channel potentiation or activation. P51787. CHO-K1 KCNQ1, thallium flux FluxOR fluorescence; active compounds read high. B-score at 10 µM. 0.35% of 310,000 active;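 active = fluorescence ratio B-score, a plate-corrected score, at least three library SD, with initial intensity B-score within 5 SD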
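Test system: CHO-K1 cells stably expressing KCNQ1 / Medium: assay buffer / Also added: depolarizing K+/Tl+ stimulus, K2SO4 and Tl2SO4 each 12.5 mM in 5x stock / Incubation: 90 min dye loading and 20 min compound exposure, both at room temperature / Signal: thallium influx via FluxOR fluorescence, kinetic imaging / Evaluation: B score of baseline-normalized fluorescence ratio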
KCNQ1 inh = inhibitors of human KCNQ1 potassium channel; CHO-K1 KCNQ1, FluxOR thallium flux fluorescence; active compounds read high; 1.3% of 310,000 active; B-score at 10 µM; P51787; AID 2642;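 active = compounds whose thallium flux B-score, printed positive for inhibition, exceeds three library SD while starting fluorescence stays within three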;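 note: channel opened by potassium depolarization with thallium stimulus after 20 min compound exposure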
Kir21 block = inhibitors of mouse Kir2.1 inward-rectifier potassium channel; HEK293-Kir2.1, FluxOR thallium flux fluorescence; active compounds read low; P35561; B-score at 10 µM; 0.85% of 310,000 active;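 active = fluorescence ratio B-score at or below minus 3 SD of library scores, with starting-brightness B-score within 2 SD, cut at about -4.2 in these data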;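 note: channel flux triggered by added potassium and thallium sulfate stimulus; B-score of peak minus minimum fluorescence over baseline after thallium stimulus; more negative B-score means stronger Kir2.1 block with less thallium influx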
KCNK9 block = blocks the human KCNK9 two-pore domain potassium channel. 1.2% of 310,000 active. Q9NPC2. HEK293 KCNK9, FluxOR thallium flux fluorescence; active compounds read low. B-score at 10 µM. AID 488922;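 active = ratio B-score over 3 SD below the library mean, with starting fluorescence within 5 SD of its mean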;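 note: negative B-score means less thallium flux so channel inhibition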
KCNK3 inh = human KCNK3 channel inhibition, primary screen. B-score at 10 µM. CHO-KCNK3 thallium flux, FluxOR fluorescence; active compounds read low. AID 602410. O14649. 0.84% of 340,000 active;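 active = B-score under library mean minus 4 SD, starting fluorescence ratio at most library mean plus 5 SD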;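 note: more negative B-score means stronger inhibition of thallium flux through KCNK3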
Target sequence (O14649 whole entry, looked up): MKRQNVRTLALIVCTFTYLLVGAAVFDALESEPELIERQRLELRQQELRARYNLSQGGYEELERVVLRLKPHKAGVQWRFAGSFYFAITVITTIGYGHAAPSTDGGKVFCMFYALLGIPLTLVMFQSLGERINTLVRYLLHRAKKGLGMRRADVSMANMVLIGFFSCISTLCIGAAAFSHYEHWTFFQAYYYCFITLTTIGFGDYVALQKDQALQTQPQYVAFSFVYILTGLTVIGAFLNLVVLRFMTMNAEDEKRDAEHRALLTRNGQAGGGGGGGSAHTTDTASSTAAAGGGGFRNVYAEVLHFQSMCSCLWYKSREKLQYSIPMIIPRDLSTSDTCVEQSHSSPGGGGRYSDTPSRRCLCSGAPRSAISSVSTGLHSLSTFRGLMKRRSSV
KCNK9 block conf = human KCNK9 inhibitor confirmation; shares compounds with KCNK9 block; HEK293 KCNK9 cells, FluxOR thallium flux fluorescence; inhibition, % at 10 µM; 43% of 4,900 active; AID 492992;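 active = thallium signal inhibited by more than 5 SD of the compound-free buffer control wells, on both duplicate plates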;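 note: 0% = assay buffer control wells without compound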
Kir21 sel = selectivity of KCNK9 modulators against mouse Kir2.1. 4% of 4,900 active. inhibition, % at 10 µM. Kir2.1 cells, FluxOR thallium flux fluorescence. shares compounds with KCNK9 block;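 active = thallium signal drop more than 5 SD beyond the mean of the no-compound control wells, seen in both duplicate plates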;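 note: signal is fluorescence rise after thallium addition divided by baseline fluorescence; plate controls were assay buffer only for no effect and full block by chlorpromazine control for full effect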
KCNK9 uninduced = second check of KCNK9 modulator effects in non-induced HEK293 cells | AID 492997 | FluxOR thallium flux | 40% of 4,900 active | shares compounds with KCNK9 block | inhibition, % at 10 µM;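 active = thallium signal drop beyond 5 SD of the untreated control mean, on both duplicate plates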;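 note: plate controls were buffer only IC0 wells for no effect and SID17386958 at its maximal inhibitory level for full effect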
Active calls of the source: *; i = inactive; . = no result given.

SMILES	hERG protect	KCNQ1 act	KCNQ1 inh	Kir21 block	KCNK9 block	KCNK3 inh	KCNK9 block conf	Kir21 sel	KCNK9 uninduced
CCn1c(CCCOc2ccc(Cl)cc2Cl)nnc1SCC(=O)Nc1cc(F)ccc1C	-6	i	i	0.03	-9.7*	i	58%*	i	30%*
COc1ccccc1N1CCN(Cc2ccc(-c3ccccc3[N+](=O)[O-])o2)CC1	-24	i	i	-0.49	i	i	i	i	i
COc1ccc(C(=O)NN2CCOCC2)cc1	-4	i	i	2	i	i	.	.	.
CC(=O)c1ccc(N2CCN(C(=O)/C=C/c3ccc(S(=O)(=O)N4CCOCC4)cc3)CC2)cc1	-14	i	i	0.78	i	i	.	.	.
COc1ccc(N(CCCN2C(=O)c3cccc4cccc(c34)C2=O)C(=O)c2cccs2)cc1	-8	i	i	0.43	i	i	.	.	.
O=C(Nc1ccccc1N1CCCC1)C1CCN(S(=O)(=O)c2cccc(C(F)(F)F)c2)CC1	-13	i	i	-0.07	i	i	.	.	.
O=C(O)c1cccc(S(=O)(=O)Nc2cc(Cl)ccc2Cl)c1	-7	i	i	0.46	i	i	.	.	.
COc1ccc(S(=O)(=O)N2CCCCCC2)cc1C(=O)N(C)Cc1ccc(C)cc1	-14	i	i	-1.9	i	i	i	i	i
CCCc1cc(=O)[nH]c(SCC(=O)Nc2sc3c(c2C#N)CCC(C)C3)n1 (stereo not given)	-31	i	i	-1.7	i	i	.	.	.
CN(C)C(=O)c1cc(C(=O)c2ccc(F)cc2Cl)c[nH]1	-3	i	i	0.1	i	i	.	.	.
CC(NC(=O)CCCc1c[nH]c2ccccc12)c1ccc(F)cc1 (stereo not given)	-7	i	i	-3.3	i	i	.	.	.
Cc1ccc(NC(=O)c2cc(-c3ccccc3)nn2-c2ccccc2)cc1	-1	i	i	-1	i	i	i	i	i
COc1ccc(C(C)=O)cc1COc1ccc(Cl)cc1Cl	0	i	i	0.74	-14*	i	50%*	i	37%*
Cc1ccc(-c2csc(NC(=O)c3cccc(S(=O)(=O)N4CCN(C)CC4)c3)n2)cc1	-4	i	i	0.25	i	i	.	.	.
Nc1ncnc2c1C1(CCCCC1)Cc1ccccc1-2	-9	i	i	-0.31	i	i	.	.	.
N#Cc1nc(Cc2cccc3ccccc23)oc1N1CCOCC1	-12	i	i	1.2	i	i	.	.	.
Cc1c(C(=O)OCC(=O)c2c(N)n(CC(C)C)c(=O)n(C)c2=O)oc2ccccc12	-14	i	i	-1.2	i	i	i	i	i
O=C(NC(=S)/C(=C1\CCCCCN1)[N+](=O)[O-])c1ccccc1	.	.	.	.	.	i	.	.	.
C[C@@H](CSc1ccccc1)CN1CC[C@H](C(C)(C)C)CCC1=O	-10	i	i	-5.3*	i	i	i	i	i
O=C(CCSCc1ccccc1F)NCc1cccs1	-2	i	i	0.3	i	i	.	.	.
CCn1cc(C(=O)NCc2ccc3c(c2)OCO3)c(=O)c2cc(F)c(N3CCN(C(=O)c4ccco4)CC3)cc21	-9	i	i	0.31	i	i	.	.	.
COc1ccc(C2NC(=O)CCC2[N+](=O)[O-])cc1OC (stereo not given)	-9	i	i	-0.05	-15*	i	i	i	i
Cc1ccc(CSCCNC(=O)c2ccc(Cl)c(S(=O)(=O)N3CCOCC3)c2)cc1	-15	i	i	-1.7	i	i	i	i	i
O=C(Nc1ccccc1)OC1CCCCc2cccnc21 (stereo not given)	-10	i	i	-1.3	i	i	i	i	28%*
CCCC[C@H]1COCCS(=O)(=O)N1Cc1ccc(Br)cc1	-6	i	i	-3.1	-8.3*	i	37%*	i	42%*
SMILES	hERG protect	KCNQ1 act	KCNQ1 inh	Kir21 block	KCNK9 block	KCNK3 inh	KCNK9 block conf	Kir21 sel	KCNK9 uninduced
C/C(=N\OCc1ccc(C#N)cc1)c1cc2ccccc2o1	-10	i	i	0.21	i	i	.	.	.
CC1=NN(c2ccccc2)C(=O)/C1=C\C=C1/N(C)c2ccccc2C1(C)C	-12	i	i	3.1	i	i	.	.	.
O=C(COC(=O)c1cccs1)Nc1ccccc1[N+](=O)[O-]	-12	i	i	-0.04	i	i	.	.	.
CCOC(=O)C(C#N)(Cc1cc(OC)cc(OC)c1)Cc1cc(OC)cc(OC)c1	-6	i	i	1.9	-14*	i	56%*	i	46%*
CCCCn1c(N)c(N(C)C(=O)C2CC(=O)N(Cc3ccco3)C2)c(=O)[nH]c1=O (stereo not given)	.	.	.	.	.	i	.	.	.
CC(=O)N1CCC(CCCC2CCN(C(C)=O)CC2)CC1	0	i	i	-0.17	i	i	.	.	.
CCOc1ccc(N(CC(=O)Nc2ccccc2OCC)S(=O)(=O)c2c(C)noc2C)cc1	-5	i	i	1.9	i	i	.	.	.
COc1ccc(C(=O)Nc2ccc(Cl)cc2C(=O)NCc2ccco2)cc1	-19	i	i	2.4	i	i	.	.	.
N#Cc1c(N2CCN(C(=O)c3ccccc3)CC2)nc(-c2ccccc2)c2c1CCCC2	-7	i	i	1.3	i	i	i	i	i
O=C(Cc1ccc(Cl)cc1)N1CCN(c2ccccc2)CC1	-6	i	i	0.15	i	i	.	.	.
Cc1cc(C)c(S(=O)(=O)c2c(C)cccc2C)c(OCC(C)C)n1	-16	i	i	1.7	-9.9*	i	59%*	i	42%*
CC(C)N1C(=O)CCC1C(=O)NC1CCCC1 (stereo not given)	-6	i	i	-1.5	i	i	.	.	.
Cc1ccc(S(=O)(=O)Nc2cccc(Cl)c2)cc1NC(=O)C1CC1	.	.	.	.	.	i	.	.	.
Cc1cccn2c(=O)nc(SCC(=O)Nc3ccc4c(c3)OCCO4)nc12	-12	i	i	1.7	i	i	.	.	.
Cc1c(C(=O)c2ccc(Cl)cc2Cl)cnc2cc3c(cc12)OCO3	-11	i	i	1.6	-16*	i	62%*	i	30%*
CC1CCCN(c2nc(-c3cccnc3)nc3scc(-c4ccccc4)c23)C1 (stereo not given)	-15	i	i	-0.22	-9.1*	i	35%*	i	35%*
COc1ccc(OCC(=O)Nc2c3c(nn2C(C)(C)C)CSC3)cc1	-14	i	i	-1.2	-14*	i	57%*	i	24%*
